The nature of data set [1]: Toxicity in Atlantic horseshoe crab blood limulus amebocyte lysate by chromogenic endotoxin test. Conditions: limulus polyphemus. Put shortly:
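Endotoxin was measured by chromogenic Limulus amebocyte lysate assay at a sensitivity of ≤0.1 EU/mL.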

In data set [2] the target is T1, C-type lectin domain family 4 member E (Mus musculus) (UniProt Q9R0Q8).
T1 sequence (whole entry): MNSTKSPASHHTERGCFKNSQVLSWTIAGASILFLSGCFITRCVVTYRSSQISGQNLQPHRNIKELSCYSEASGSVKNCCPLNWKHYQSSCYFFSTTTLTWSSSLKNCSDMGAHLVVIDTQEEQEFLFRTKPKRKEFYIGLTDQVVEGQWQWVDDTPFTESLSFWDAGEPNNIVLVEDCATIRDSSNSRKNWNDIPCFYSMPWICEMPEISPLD
Kind of data set: Agonist activity at mincle in wild type C57BL/6 mouse GM-CSF derived BMDM assessed as increase in IL-6 release at 0.1 to 1 nmol after 24 hrs by sandwich ELISA. Put shortly:
(§1)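 Wild-type or Mincle−/− C57BL/6 bone marrow was cultured 8 days with GM-CSF 50 ng/mL in complete RPMI. Macrophages were detached with Acutase and seeded on ligand-coated plates (0.1 or 1 nmol/well); LPS 100 ng/mL was used as comparator. Supernatant was taken at 24 h and TNF, IL-6, IL-1β and MIP-2 measured by sandwich ELISA. Representative of three experiments in triplicate (±SD).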

The test system of data set [3] is BMDM. The data set can be described thus: Immunostimulatory activity in mincle-/- C57BL/6 mouse GM-CSF derived BMDM assessed as increase in IL-1beta release at […] after 24 hrs by sandwich ELISA method. It is filed as functional, cell-based. Put shortly: as §1
Data set [4] deals with T1, C-type lectin domain family 4 member E (Mus musculus). The data set can be described thus: Agonist activity at mincle in wild type C57BL/6 mouse GM-CSF derived BMDM assessed as increase in TNF release at 0.1 to 1 nmol after 24 hrs by sandwich ELISA. Put shortly: as §1
The subject of data set [5] is BMDM. Kind of data set: Immunostimulatory activity in mincle-/- C57BL/6 mouse GM-CSF derived BMDM assessed as increase in MIP2 release at […] after 24 hrs by sandwich ELISA method. It is filed as functional, cell-based. Put shortly:
as §1

Data set [6] addresses T1, C-type lectin domain family 4 member E (Mus musculus). The data set can be described thus: Agonist activity at mincle in wild type C57BL/6 mouse GM-CSF derived BMDM assessed as increase in MIP2 release at 0.1 to 1 nmol after 24 hrs by sandwich ELISA. Put shortly:
as §1

The target is the same in data set [7]. The data set can be described thus: Agonist activity at mouse mincle coupled with FcRgamma expressed in 2B4-NFAT-GFP reporter cells after 18 hrs by flow cytometric analysis. It is filed as cell-based. Put shortly: (§2)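 2B4 NFAT-GFP reporter cells expressing mouse or human Mincle plus FcRγ were placed on plates coated with ligand at 0.01, 0.1 or 1 nmol/well; cells expressing FcRγ only served as negative control. Ligand was coated from isopropanol, 0.05 mM, and solvent evaporated. After 18 h, cells were harvested, stained with propidium iodide and GFP read by flow cytometry. Mean of three experiments in duplicate (±SEM).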

The test system of data set [8] is BMDM. The data set can be described thus: Immunostimulatory activity in mincle-/- C57BL/6 mouse GM-CSF derived BMDM assessed as increase in IL-6 release at […] after 24 hrs by sandwich ELISA method. The format is functional, cell-based. Put shortly: as §1
Data set [9] addresses T1, C-type lectin domain family 4 member E (Mus musculus). The data set can be described thus: Agonist activity at mincle in wild type C57BL/6 mouse GM-CSF derived BMDM assessed as increase in IL-1beta release at 0.1 to 1 nmol after 24 hrs by sandwich ELISA. Put shortly:
as §1

For data set [10], the target named is T2, C-type lectin domain family 4 member E (Homo sapiens) (UniProt Q9ULY5).
T2 sequence (whole entry): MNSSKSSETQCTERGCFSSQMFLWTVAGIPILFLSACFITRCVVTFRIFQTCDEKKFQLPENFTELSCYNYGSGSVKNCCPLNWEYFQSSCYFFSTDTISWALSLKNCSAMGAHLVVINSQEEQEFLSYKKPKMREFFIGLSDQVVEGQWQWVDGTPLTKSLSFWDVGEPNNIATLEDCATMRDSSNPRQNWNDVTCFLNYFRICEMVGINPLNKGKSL
The data set can be described thus: Agonist activity at human mincle coupled with FcRgamma expressed in 2B4-NFAT-GFP reporter cells after 18 hrs by flow cytometric analysis. It is filed as cell-based. Put shortly:
as §2

The subject of data set [11] is BMDM. The data set can be described thus: Immunostimulatory activity in mincle-/- C57BL/6 mouse GM-CSF derived BMDM assessed as increase in TNF release at […] after 24 hrs by sandwich ELISA method. The format is functional, cell-based. Put shortly: as §1
Data set [12] addresses T2, C-type lectin domain family 4 member E (Homo sapiens). Kind of data set: Binding affinity to recombinant human mincle extracellular domain fused with human IgG Fc expressed in HEK293T cells at 0.1 nmol by ELISA. Conditions: HEK-293T. The format is cell-based.
In data set [13] the target is T1, C-type lectin domain family 4 member E (Mus musculus). Kind of data set: Binding affinity to recombinant mouse mincle extracellular domain fused with human IgG Fc expressed in HEK293T cells at 0.1 nmol by ELISA. It is filed as cell-based. The following applies: HEK-293T.
For data set [14] the target is unchanged. The data set can be described thus: Agonist activity at mouse mincle coupled with FcRgamma expressed in 2B4-NFAT-GFP reporter cells up to 1 nmol after 18 hrs by flow cytometric analysis. It is filed as cell-based. Put shortly:
as §2

The target of data set [15] is T2, C-type lectin domain family 4 member E (Homo sapiens). Kind of data set: Agonist activity at human mincle coupled with FcRgamma expressed in 2B4-NFAT-GFP reporter cells at higher concentration after 18 hrs by flow cytometric analysis. The format is cell-based. Put shortly:
as §2

Each structure is given as a SMILES string. Active and inactive are the calls of the source. The calls are words filed in the database; no cut-off is given here. A value given as a limit tells only on which side of the number the result lay.

As to `CCCCCCCOc1ccc(C(=O)OC[C@H]2O[C@H](O[C@H]3O[C@H](COC(=O)c4ccc(OCCCCCCC)cc4OCc4ccccc4)[C@@H](OCc4ccccc4)[C@H](OCc4ccccc4)[C@H]3OCc3ccccc3)[C@H](OCc3ccccc3)[C@@H](OCc3ccccc3)[C@@H]2OCc2ccccc2)c(OCc2ccccc2)c1`, in data set [1], the Activity result is reported as “<= 0.1 EU/ml”.

Turning to `CCCCCCCCCCCCCCCCCCOc1cc(C)c(C(=O)OC[C@H]2O[C@H](O[C@H]3O[C@H](COC(=O)c4c(C)cc(OCCCCCCCCCCCCCCCCCC)cc4O)[C@@H](O)[C@H](O)[C@H]3O)[C@H](O)[C@@H](O)[C@@H]2O)c(O)c1`, the result in data set [2], in [4], in data set [6], in data set [9], in [12] and in data set [13] was Active. The result in the data set on BMDM [3], in the data set with BMDM [5], in the data set with BMDM [8] and in the data set on BMDM [11] was inactive. Besides, the Activity result in data set [1] is “<= 0.1 EU/ml”; in data set [7], “Dose-dependent effect”; in data set [10] it was “Dose-dependent effect”.

Take `COc1ccc(C(=O)OC[C@H]2O[C@H](O[C@H]3O[C@H](COC(=O)c4ccc(OC)cc4OCc4ccccc4)[C@@H](OCc4ccccc4)[C@H](OCc4ccccc4)[C@H]3OCc3ccccc3)[C@H](OCc3ccccc3)[C@@H](OCc3ccccc3)[C@@H]2OCc2ccccc2)c(OCc2ccccc2)c1`: in data set [1], the Activity result is given as “<= 0.1 EU/ml”.

Regarding `Cc1cc(OCc2ccccc2)cc(OCc2ccccc2)c1C(=O)OC[C@H]1O[C@H](O[C@H]2O[C@H](COC(=O)c3c(C)cc(OCc4ccccc4)cc3OCc3ccccc3)[C@@H](OCc3ccccc3)[C@H](OCc3ccccc3)[C@H]2OCc2ccccc2)[C@H](OCc2ccccc2)[C@@H](OCc2ccccc2)[C@@H]1OCc1ccccc1`, in data set [1], the Activity result was “<= 0.1 EU/ml”.

Regarding `CCCCCCCCCCCCCCCCCCOc1cc(C)c(C(=O)OC[C@H]2O[C@H](O[C@H]3O[C@H](COC(=O)c4c(C)cc(OCCCCCCCCCCCCCCCCCC)cc4OCc4ccccc4)[C@@H](OCc4ccccc4)[C@H](OCc4ccccc4)[C@H]3OCc3ccccc3)[C@H](OCc3ccccc3)[C@@H](OCc3ccccc3)[C@@H]2OCc2ccccc2)c(OCc2ccccc2)c1`, the Activity entry in data set [1] is reported as “<= 0.1 EU/ml”.

For `Cc1cc(O)cc(O)c1C(=O)OC[C@H]1O[C@H](O[C@H]2O[C@H](COC(=O)c3c(C)cc(O)cc3O)[C@@H](O)[C@H](O)[C@H]2O)[C@H](O)[C@@H](O)[C@@H]1O` [BRARTEMICIN], the result (in [2]; with BMDM [3]; in data set [4]; in the data set with BMDM [5]; in data set [6]; in [14]) was inactive. The outcome (with BMDM [8]; in data set [9]; with BMDM [11]; in data set [12]; in data set [13]) was inactive. The Activity result in [1] is listed as “<= 0.1 EU/ml”.

For the compound `CCCCCCCCCCCCCCCCCCOc1ccc(C(=O)OC[C@H]2O[C@H](O[C@H]3O[C@H](COC(=O)c4ccc(OCCCCCCCCCCCCCCCCCC)cc4)[C@@H](OCc4ccccc4)[C@H](OCc4ccccc4)[C@H]3OCc3ccccc3)[C@H](OCc3ccccc3)[C@@H](OCc3ccccc3)[C@@H]2OCc2ccccc2)cc1`, the Activity result in data set [1] is on record as “<= 0.1 EU/ml”.

With `CCCCCCCOc1ccc(C(=O)OC[C@H]2O[C@H](O[C@H]3O[C@H](COC(=O)c4ccc(OCCCCCCC)cc4)[C@@H](OCc4ccccc4)[C@H](OCc4ccccc4)[C@H]3OCc3ccccc3)[C@H](OCc3ccccc3)[C@@H](OCc3ccccc3)[C@@H]2OCc2ccccc2)cc1`, the Activity entry in data set [1] was “<= 0.1 EU/ml”.

As to `O=C(OC[C@H]1O[C@H](O[C@H]2O[C@H](COC(=O)c3ccc(O)cc3O)[C@@H](O)[C@H](O)[C@H]2O)[C@H](O)[C@@H](O)[C@@H]1O)c1ccc(O)cc1O`, the result (in [2]; in the data set with BMDM [3]; in [4]; in the data set with BMDM [5]; in data set [6]; in data set [14]) was inactive. The result (with BMDM [8]; in data set [9]; with BMDM [11]; in [12]; in data set [13]) was inactive. In [1], the Activity entry is reported as “<= 0.1 EU/ml”.

On to `CCCCCCCCCCCCCCCCCCOc1ccc(C(=O)OC[C@H]2O[C@H](O[C@H]3O[C@H](COC(=O)c4ccc(OCCCCCCCCCCCCCCCCCC)cc4)[C@@H](O)[C@H](O)[C@H]3O)[C@H](O)[C@@H](O)[C@@H]2O)cc1`, for which the result in data set [2], in data set [4], in [6], in data set [9], in data set [12] and in data set [13] was Active. Besides, the outcome in the data set with BMDM [3], in the data set on BMDM [5], in the data set on BMDM [8] and in the data set with BMDM [11] was inactive. The values for the Activity entry in data set [1], in data set [7] and in [10] were “<= 0.1 EU/ml”, “Dose-dependent effect” and “Dose-dependent effect”, respectively.

On to `O=C(OC[C@H]1O[C@H](O[C@H]2O[C@H](COC(=O)c3ccc(OCc4ccccc4)cc3OCc3ccccc3)[C@@H](OCc3ccccc3)[C@H](OCc3ccccc3)[C@H]2OCc2ccccc2)[C@H](OCc2ccccc2)[C@@H](OCc2ccccc2)[C@@H]1OCc1ccccc1)c1ccc(OCc2ccccc2)cc1OCc1ccccc1`, for which the Activity entry in [1] is “<= 0.1 EU/ml”.

As to `CCCCCCCCCCCCCCCCCCOc1ccc(C(=O)OC[C@H]2O[C@H](O[C@H]3O[C@H](COC(=O)c4ccc(OCCCCCCCCCCCCCCCCCC)cc4OCc4ccccc4)[C@@H](OCc4ccccc4)[C@H](OCc4ccccc4)[C@H]3OCc3ccccc3)[C@H](OCc3ccccc3)[C@@H](OCc3ccccc3)[C@@H]2OCc2ccccc2)c(OCc2ccccc2)c1`, the Activity entry in data set [1] is “<= 0.1 EU/ml”.

As for `COc1ccc(C(=O)OC[C@H]2O[C@H](O[C@H]3O[C@H](COC(=O)c4ccc(OC)cc4O)[C@@H](O)[C@H](O)[C@H]3O)[C@H](O)[C@@H](O)[C@@H]2O)c(O)c1`, the outcome (in [2]; in the data set on BMDM [3]; in data set [4]; in the data set on BMDM [5]; in data set [6]; in the data set with BMDM [8]) was inactive. The result (in data set [9]; with BMDM [11]; in data set [12]; in data set [13]) was inactive. Also, the Activity entry in data set [1] was “<= 0.1 EU/ml”. For the same compound, in data set [15], the result was Active.

For `CCCCOc1ccc(C(=O)OC[C@H]2O[C@H](O[C@H]3O[C@H](COC(=O)c4ccc(OCCCC)cc4OCc4ccccc4)[C@@H](OCc4ccccc4)[C@H](OCc4ccccc4)[C@H]3OCc3ccccc3)[C@H](OCc3ccccc3)[C@@H](OCc3ccccc3)[C@@H]2OCc2ccccc2)c(OCc2ccccc2)c1`, the Activity result in data set [1] is given as “<= 0.1 EU/ml”.

The values above are taken from ChEMBL document CHEMBL4033780, “Lipidated Brartemicin Analogues Are Potent Th1-Stimulating Vaccine Adjuvants” (J Med Chem, 2018).
